ChEMBL document CHEMBL1133434, “Novel retinoic acid receptor alpha agonists: syntheses and evaluation of pyrazole derivatives” (Bioorg Med Chem Lett, 2000)

What was measured:
[1] = molecular target: T1, Retinoic acid receptor gamma (Homo sapiens) (UniProt P13631); test: Inhibition of [3H]ATRA-Hl60 binding to Retinoic acid receptor gamma relative to ATRA; Not detectable
T1 sequence (whole entry): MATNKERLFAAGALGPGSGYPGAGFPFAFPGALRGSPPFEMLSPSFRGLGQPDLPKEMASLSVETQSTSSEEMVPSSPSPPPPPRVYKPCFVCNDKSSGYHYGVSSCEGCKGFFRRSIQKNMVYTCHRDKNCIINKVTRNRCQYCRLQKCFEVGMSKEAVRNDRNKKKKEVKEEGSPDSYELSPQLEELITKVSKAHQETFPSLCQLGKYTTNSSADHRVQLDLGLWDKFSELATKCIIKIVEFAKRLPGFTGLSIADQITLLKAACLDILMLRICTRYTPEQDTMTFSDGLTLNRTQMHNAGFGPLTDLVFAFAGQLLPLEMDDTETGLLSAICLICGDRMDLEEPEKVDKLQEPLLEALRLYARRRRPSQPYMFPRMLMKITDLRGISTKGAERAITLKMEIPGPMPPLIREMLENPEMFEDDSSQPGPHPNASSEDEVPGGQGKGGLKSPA
In short: (§1)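 Competitive binding at individual RAR subtypes, run with [3H]ATRA as radioligand. Affinity is given as IC50 relative to that of ATRA.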

[2] = molecular target: T2, Retinoic acid receptor alpha (Homo sapiens) (UniProt P10276); test: Relative transcriptional activation in CV-1 cells expressing RAR alpha receptor compared to ATRA; Not detectable; assay type: functional, cell-based; conditions: Cercopithecidae
T2 sequence (whole entry): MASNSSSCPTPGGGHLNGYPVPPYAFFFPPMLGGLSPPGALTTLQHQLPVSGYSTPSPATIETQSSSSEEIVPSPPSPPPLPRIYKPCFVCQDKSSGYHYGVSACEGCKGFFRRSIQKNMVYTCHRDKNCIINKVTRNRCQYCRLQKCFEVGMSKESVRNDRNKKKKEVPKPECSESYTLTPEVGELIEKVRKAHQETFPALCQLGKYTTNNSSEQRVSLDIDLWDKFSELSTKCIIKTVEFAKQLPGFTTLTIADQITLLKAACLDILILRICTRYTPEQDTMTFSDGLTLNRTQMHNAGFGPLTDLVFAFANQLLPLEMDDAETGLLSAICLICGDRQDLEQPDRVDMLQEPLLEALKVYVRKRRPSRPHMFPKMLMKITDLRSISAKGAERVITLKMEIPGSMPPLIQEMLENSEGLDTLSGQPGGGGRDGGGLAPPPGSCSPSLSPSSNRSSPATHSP

[3] = molecular target: T3, Retinoic acid receptor beta (Homo sapiens) (UniProt P10826); test: Relative transcriptional activation in CV-1 cells expressing RAR beta receptor compared to ATRA; Not detectable; assay type: functional, cell-based; conditions: Cercopithecidae
T3 sequence (whole entry): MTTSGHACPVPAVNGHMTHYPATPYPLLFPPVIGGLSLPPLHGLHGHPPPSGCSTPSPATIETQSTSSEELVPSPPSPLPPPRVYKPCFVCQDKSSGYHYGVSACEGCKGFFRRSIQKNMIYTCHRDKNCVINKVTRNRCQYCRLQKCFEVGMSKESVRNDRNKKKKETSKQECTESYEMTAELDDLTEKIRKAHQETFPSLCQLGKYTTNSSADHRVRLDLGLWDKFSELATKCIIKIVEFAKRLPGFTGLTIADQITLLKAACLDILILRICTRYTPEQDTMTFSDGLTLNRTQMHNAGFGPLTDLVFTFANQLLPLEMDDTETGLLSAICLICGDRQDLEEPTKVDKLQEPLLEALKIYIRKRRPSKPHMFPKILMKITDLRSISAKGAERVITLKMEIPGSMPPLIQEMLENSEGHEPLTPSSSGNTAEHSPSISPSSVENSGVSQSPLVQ

[4] = molecular target: T1, Retinoic acid receptor gamma (Homo sapiens); test: Relative transcriptional activation in CV-1 cells expressing RAR gamma receptor compared to ATRA; Not detectable; assay type: functional, cell-based; conditions: Cercopithecidae
[5] = molecular target: T3, Retinoic acid receptor beta (Homo sapiens); test: Inhibition of [3H]ATRA-Hl60 binding to Retinoic acid receptor beta relative to ATRA; Not detectable; in short: as §1
HL-60 = test: Effective dose for induction of HL-60 cell differentiation; assay type: functional, Homo sapiens
In short: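 HL-60 cells treated with retinoid. Differentiation scored by the CD11b marker. Activity expressed relative to ATRA, as EC30/ATRA EC30.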

[6] = molecular target: T1, Retinoic acid receptor gamma (Homo sapiens); test: Relative transcriptional activation in CV-1 cells expressing RAR gamma receptor compared to ATRA; assay type: functional, cell-based; conditions: Cercopithecidae
[7] = molecular target: T2, Retinoic acid receptor alpha (Homo sapiens); test: Relative transcriptional activation in CV-1 cells expressing RAR alpha receptor compared to ATRA; assay type: functional, cell-based; conditions: Cercopithecidae
[8] = molecular target: T3, Retinoic acid receptor beta (Homo sapiens); test: Relative transcriptional activation in CV-1 cells expressing RAR beta receptor compared to ATRA; assay type: functional, cell-based; conditions: Cercopithecidae
[9] = molecular target: T3, Retinoic acid receptor beta (Homo sapiens); test: Inhibition of [3H]ATRA-Hl60 binding to Retinoic acid receptor beta relative to ATRA; in short: as §1
[10] = molecular target: T1, Retinoic acid receptor gamma (Homo sapiens); test: Inhibition of [3H]ATRA-Hl60 binding to Retinoic acid receptor gamma relative to ATRA; in short: as §1

Row | SMILES | Relative IC50 [1] | Relative EC30 [2] | Relative EC30 [3] | Relative EC30 [4] | Relative IC50 [5] | Relative EC30 [6] | Relative EC30 [7] | Relative EC30 [8] | Relative IC50 [9] | Relative IC50 [10] | ED30 (HL-60)
1 | Cc1ccc(C)c(-n2nc(-c3ccc(-c4ccc(C(=O)O)cc4)[nH]3)cc2C(C)C)c1 | > 1000 nM | > 10000 nM | > 10000 nM | > 10000 nM | > 1000 nM | – | – | – | – | – | >10000 nM
2 | CC1=C(/C=C/C(C)=C/C=C/C(C)=C/C(=O)O)C(C)(C)CCC1 [TRETINOIN] | – | – | – | – | – | – | – | – | – | – | 1.5 nM
3 | CC(C)c1cc(-c2ccc(-c3ccc(C(=O)O)cc3)[nH]2)nn1C(C)C | > 1000 nM | – | – | – | – | 14 nM | 0.19 nM | 1.8 nM | 660 nM | – | 0.27 nM

Further lines, with some results ahead:

Row | Relative IC50 [1] | Relative EC30 [2] | Relative EC30 [3] | Relative EC30 [4] | Relative IC50 [5] | Relative EC30 [6] | Relative EC30 [7] | Relative EC30 [8] | Relative IC50 [9] | Relative IC50 [10] | SMILES | ED30 (HL-60)
4 | > 1000 nM | – | – | – | > 1000 nM | 88 nM | 1 nM | 15 nM | – | – | CC(C)c1cc(-c2ccc(-c3ccc(C(=O)O)cc3)[nH]2)nn1CC(F)(F)F | 0.62 nM
5 | – | – | – | – | – | 2.3 nM | 0.22 nM | 0.63 nM | 110 nM | 70 nM | CC(C)c1cc(-c2ccc(-c3ccc(C(=O)O)cc3)[nH]2)nn1C(C)(C)C | 0.05 nM
